ChEMBL document CHEMBL2062371, “Synthesis of benzamide derivatives and their evaluation as antiprion agents” (Bioorg Med Chem, 2012)
The source made the active and inactive calls.

Assays:
[1] = Inhibition of mouse recombinant alexa fluor 488-labeled PrPC expressed in Escherichia coli BL21(DE3) RIL assessed as inhibition of association with PrPSc measured for 10 secs by SIFT-based confocal microscopy
Method in brief: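 SIFT assay: Alexa-488-labelled mouse rPrP and Alexa-647-labelled L42 antibody (each about 2–6 nM) were mixed with diluted human PrPSc and compound in 20 mM potassium phosphate pH 6 with 0.1% Nonidet P40. Dilution series 0.1–100 µM. Read by dual-colour confocal FIDA as 2D intensity histograms, with cut-offs set from controls. EC50 is half-maximal inhibition of rPrP binding to PrPSc.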

[2] = test system: ScN2a; assay: Antiprion activity in mouse ScN2a cells assessed as reduction in PrPSc level at 20 uM after 3 days by dot blot assay relative to control; assay type: cell-based; design: scale not given: the % may be the effect or the level left
Method in brief: (§1)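 Compound was added at a final 20.0 or 2.0 µM, then incubated 3 days (ScN2a at 37 °C, SMB at 35 °C). Lysates were dot-blotted to PVDF, treated with proteinase K (25 µg/ml, 90 min, 37 °C) and denatured with guanidinium thiocyanate. PrPres was probed with rabbit 1023 antiserum and detected by ECL. Signal is relative to untreated control (100%), from three independent experiments.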

[3] = test system: ScN2a; assay: Antiprion activity in mouse ScN2a cells assessed as reduction in PrPSc level at 2 uM after 3 days by dot blot assay relative to control; assay type: cell-based; design: scale not given: the % may be the effect or the level left; method in brief: as §1
[4] = test system: SMB; assay: Antiprion activity in mouse SMB cells assessed as reduction in PrPSc level at 20 uM after 3 days by dot blot assay relative to control; assay type: cell-based; design: scale not given: the % may be the effect or the level left; method in brief: as §1
[5] = test system: SMB; assay: Antiprion activity in mouse SMB cells assessed as reduction in PrPSc level at 2 uM after 3 days by dot blot assay relative to control; assay type: cell-based; design: scale not given: the % may be the effect or the level left; method in brief: as §1
[6] = Antiprion activity in mouse ScN2a cells assessed as reduction in PrPSc level after 3 days by dot blot assay relative to control; assay type: cell-based; conditions: 72 h
[7] = Antiprion activity in mouse SMB cells assessed as reduction in PrPSc level after 3 days by dot blot assay relative to control; assay type: cell-based; conditions: 72 h
[8] = test system: ScN2a; assay: Antiprion activity in mouse ScN2a cells assessed as inhibition of PrPSc formation at 17 uM after 3 days by dot blot assay relative to control; assay type: cell-based

Row | Compound | EC50 ([1]; read-out: EC50) [µM] | Activity [2] [%] | Activity [3] [%] | Activity [4] [%] | Activity [5] [%] | EC50 [6] [nM] | EC50 [7] [µM] | inhibition [8] | EC50 [1]
1 | CCCCNC(=O)c1cc(NC(=O)CN2CCCC2)ccc1Oc1ccccc1C(F)(F)F | 25 | 15 | 16 | 54 | 61 | 1420 | 16.5 |  | 
2 | CCCCNC(=O)c1cc(NC(=O)CN2CCCCC2)ccc1Oc1ccc(OC)cc1 | 150 | 28 | 49 | 82 | 83 | 3560 | > 1000 |  | 
3 | CCCCNC(=O)c1cc(NC(=O)CN2CCCCC2)ccc1Oc1ccc(F)cc1 | 70 | 32 | 35 | 81 | 61 | 2930 | > 1000 |  | 
4 | CCCCNC(=O)c1cc(NC(=O)CN2CCCCC2)ccc1OC1CCCCC1 | 80 | 22 | 37 | 65 | 76 | 2390 | 108 |  | 
5 | CCCCNC(=O)c1cc(NC(=O)CN2CCCC2)ccc1Oc1ccc(OCCCC)cc1 | 30 | 19 | 52 | 58 | 82 | 2980 | 53.6 |  | 
6 | CCCCNC(=O)c1cc(NC(=O)CN2CCCC2)ccc1OC1CCCCC1 | 200 | 32 | 38 | 38 | 67 | 3140 | 7.81 |  | 
7 | CCCCNC(=O)c1cc(NC(=O)CN2CCCC2)ccc1Oc1ccc(C)cc1 | 70 | 13 | 32 | 55 | 61 | 1830 | 18.9 |  | 
8 | CCCCNC(=O)c1cc(NC(=O)CN2CCCC2)ccc1Oc1ccc(F)cc1 | 200 | 39 | 45 | 92 | 57 | 4700 | > 1000 |  | 
9 | CCCCNC(=O)c1cc(NC(=O)CN2CCCCC2)ccc1Oc1ccccc1 | 200 | 30 | 50 | 75 | 65 | 3860 | 501 |  | 
10 | CCCCNC(=O)c1cc(NC(=O)CN2CCCCC2)ccc1Oc1ccc(C(F)(F)F)cc1 | 70 | 17 | 35 | 53 | 80 | 2080 | 30 |  | 
11 | CCCCNC(=O)c1cc(NC(=O)CN2CCCC2)ccc1Oc1ccccc1 | 200 | 41 | 48 | 82 | 92 | 5520 | > 1000 |  | 
12 | CCCCNC(=O)c1cc(NC(=O)CN2CCCCC2)ccc1OC12CC3CC(CC(C3)C1)C2 | 50 | 12 | 27 | 36 | 54 | 1650 | 5.22 |  | 
13 | CCCCNC(=O)c1cc(NC(=O)CN2CCCC2)ccc1Oc1ccc(C(C)C)cc1 | 18 | 20 | 32 | 48 | 73 | 2080 | 16.3 |  | 
14 | CCCCNC(=O)c1cc(NC(=O)CN2CCCCC2)ccc1Oc1ccc(C)cc1 | 40 | 26 | 36 | 86 | 86 | 2570 | > 1000 |  | 
15 | CCCCNC(=O)c1cc(NC(=O)CN2CCCC2)ccc1Oc1ccc(C(F)(F)F)cc1 | 40 | 12 | 26 | 41 | 50 | 1610 | 5.81 |  | 
16 | CCCCNC(=O)c1cc(NC(=O)CN2CCCC2)ccc1Oc1ccc(OC)cc1 | 198 | 31 | 36 | 75 | 74 | 2920 | 866 |  | 
17 | CCCCNC(=O)c1cc(NC(=O)CN2CCCC2)ccc1OC12CC3CC(CC(C3)C1)C2 | 80 | 16 | 34 | 42 | 77 | 2000 | 12.4 |  | 
18 | CCCCCCCC/C=C\CCCCCCCOCC(C[N+](C)(C)CCNC(=O)C(CCCNCCCN)NCCCN)OCCCCCCC/C=C\CCCCCCCC (stereo not drawn) |  |  |  |  |  |  |  | Active | 
19 | CCCCNC(=O)c1cc(NC(=O)CN2CCCCC2)ccc1Oc1ccc(OCCCC)cc1 | 50 | 21 | 61 | 52 | 76 | 3730 | 24.3 |  | 
20 | CCCCNC(=O)c1cc(NC(=O)CN2CCCCC2)ccc1OC(C)C |  | 29 | 78 | 72 | 58 | 6860 | 161 |  | Not Active
21 | CCCCNC(=O)c1cc(NC(=O)CN2CCCC2)ccc1OC(C)C |  | 24 | 42 | 48 | 59 | 2760 | 10.8 |  | Not Active
22 | CCCCNC(=O)c1cc(NC(=O)CN2CCCCC2)ccc1Oc1ccc(Cl)cc1 | 20 | 21 | 35 | 49 | 68 | 2250 | 15 |  | 
23 | C#CCOc1ccc(NC(=O)CN2CCCCC2)cc1C(=O)NCCCC |  | 37 | 76 | 66 | 70 | 9280 | 97.2 |  | Not Active
24 | CCCCNC(=O)c1cc(NC(=O)CN2CCCCC2)ccc1Oc1ccc(C(C)C)cc1 | 15 | 13 | 43 | 46 | 72 | 2220 | 13.8 |  | 
25 | CCCCNC(=O)c1cc(NC(=O)CN2CCCC2)ccc1Oc1ccc(Cl)cc1 | 55 | 16 | 25 | 46 | 68 | 1700 | 12.3 |  | 
26 | C#CCOc1ccc(NC(=O)CN2CCCC2)cc1C(=O)NCCCC |  | 32 | 43 | 65 | 74 | 3520 | 99.2 |  | Not Active
27 | CCCCNC(=O)c1cc(NC(=O)CN2CCCCC2)ccc1Oc1ccccc1C(F)(F)F | 70 | 12 | 39 | 55 | 75 | 2040 | 30.6 |  | 
